According to ChEMBL document CHEMBL2203015, “Synthesis and biological evaluation of 5-aryloxypyrazole derivatives bearing a rhodanine-3-aromatic acid as potential antimicrobial agents” (Bioorg Med Chem Lett, 2012):
In brackets after ≈: the same amount, converted by molar mass. Activity calls are given as the source filed them. No cut-off for these calls is given here.

How the values were obtained:
[1] = system: Staphylococcus aureus; assay: Antibacterial activity against multidrug-resistant Staphylococcus aureus CCARM 3167 incubated for 24 hrs serial dilution method; type: functional; conditions: CCARM 3167, 24 h
[2] = system: Staphylococcus aureus; assay: Antibacterial activity against Staphylococcus aureus KCTC 503 incubated for 24 hrs serial dilution method; type: functional; conditions: KCTC 503, 24 h
[3] = system: Staphylococcus aureus; assay: Potency index, ratio of MIC for norfloxacin to MIC for compound against multidrug-resistant Staphylococcus aureus CCARM 3506 incubated for 24 hrs serial dilution method; type: functional
[4] = system: Staphylococcus aureus; assay: Potency index, ratio of MIC for norfloxacin to MIC for compound against quinolone-resistant Staphylococcus aureus CCARM 3505 incubated for 24 hrs serial dilution method; type: functional
[5] = system: Staphylococcus aureus; assay: Potency index, ratio of MIC for oxacillin to MIC for compound against quinolone-resistant Staphylococcus aureus CCARM 3519 incubated for 24 hrs serial dilution method; type: functional
[6] = system: Staphylococcus aureus; assay: Antibacterial activity against quinolone-resistant Staphylococcus aureus CCARM 3519 incubated for 24 hrs serial dilution method; type: functional; conditions: CCARM 3519, 24 h
[7] = system: Escherichia coli; assay: Antibacterial activity against Escherichia coli 1356 incubated for 24 hrs serial dilution method; type: functional; conditions: Escherichia coli, 1356, 24 h
[8] = system: Staphylococcus aureus; assay: Antibacterial activity against Staphylococcus aureus KCTC 209 incubated for 24 hrs serial dilution method; type: functional; conditions: KCTC 209, 24 h
[9] = system: Staphylococcus aureus; assay: Potency index, ratio of MIC for norfloxacin to MIC for compound against quinolone-resistant Staphylococcus aureus CCARM 3519 incubated for 24 hrs serial dilution method; type: functional
[10] = system: Staphylococcus aureus; assay: Potency index, ratio of MIC for oxacillin to MIC for compound against quinolone-resistant Staphylococcus aureus CCARM 3505 incubated for 24 hrs serial dilution method; type: functional
[11] = system: Staphylococcus aureus; assay: Antibacterial activity against Staphylococcus aureus RN 4220 incubated for 24 hrs serial dilution method; type: functional; conditions: RN 4220, 24 h
[12] = system: Staphylococcus aureus; assay: Potency index, ratio of MIC for oxacillin to MIC for compound against multidrug-resistant Staphylococcus aureus CCARM 3167 incubated for 24 hrs serial dilution method; type: functional
[13] = system: Staphylococcus aureus; assay: Potency index, ratio of MIC for norfloxacin to MIC for compound against multidrug-resistant Staphylococcus aureus CCARM 3167 incubated for 24 hrs serial dilution method; type: functional
[14] = system: Staphylococcus aureus; assay: Antibacterial activity against multidrug-resistant Staphylococcus aureus CCARM 3506 incubated for 24 hrs serial dilution method; type: functional; conditions: CCARM 3506, 24 h
[15] = system: Staphylococcus aureus; assay: Potency index, ratio of MIC for oxacillin to MIC for compound against multidrug-resistant Staphylococcus aureus CCARM 3506 incubated for 24 hrs serial dilution method; type: functional
[16] = system: Staphylococcus aureus; assay: Antibacterial activity against quinolone-resistant Staphylococcus aureus CCARM 3505 incubated for 24 hrs serial dilution method; type: functional; conditions: CCARM 3505, 24 h
[17] = system: HeLa; assay: Toxicity against human HeLa cells at 2 ug/ml incubated for 48 hrs by MTT assay; type: cell-based
Procedure, shortened: (§1)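 HeLa cells kept in DMEM with 10% FBS and penicillin-streptomycin (100 U/mL) at 37 °C, 5% CO₂, split with 0.25% trypsin at 80–90% confluence. After 3 passages, about 1 × 10⁴ cells per well were seeded and left overnight to attach. Compound exposure 48 h. MTT (5 mg/mL in PBS) added for 4 h, formazan dissolved in DMSO, OD read at 570 nm.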

[18] = system: HeLa; assay: Toxicity against human HeLa cells at 1 ug/ml incubated for 48 hrs by MTT assay; type: cell-based; procedure, shortened: as §1
[19] = Toxicity against human HeLa cells incubated for 48 hrs by MTT assay; type: cell-based; procedure, shortened: as §1
[20] = system: Escherichia coli; assay: Antibacterial activity against Escherichia coli 1356 at 64 ug/ml incubated for 24 hrs serial dilution method; type: functional, organism-based
[21] = system: Staphylococcus aureus; assay: Antibacterial activity against quinolone-resistant Staphylococcus aureus CCARM 3505 at 64 ug/ml incubated for 24 hrs serial dilution method; type: functional, organism-based
[22] = system: Staphylococcus aureus; assay: Antibacterial activity against multidrug-resistant Staphylococcus aureus CCARM 3167 at 64 ug/ml incubated for 24 hrs serial dilution method; type: functional, organism-based
[23] = system: Staphylococcus aureus; assay: Antibacterial activity against Staphylococcus aureus RN 4220 at 64 ug/ml incubated for 24 hrs serial dilution method; type: functional, organism-based
[24] = system: Staphylococcus aureus; assay: Antibacterial activity against quinolone-resistant Staphylococcus aureus CCARM 3519 at 64 ug/ml incubated for 24 hrs serial dilution method; type: functional, organism-based
[25] = system: Staphylococcus aureus; assay: Antibacterial activity against multidrug-resistant Staphylococcus aureus CCARM 3506 at 64 ug/ml incubated for 24 hrs serial dilution method; type: functional, organism-based
[26] = system: Staphylococcus aureus; assay: Antibacterial activity against Staphylococcus aureus KCTC 209 at 64 ug/ml incubated for 24 hrs serial dilution method; type: functional, organism-based
[27] = system: Staphylococcus aureus; assay: Antibacterial activity against Staphylococcus aureus KCTC 503 at 64 ug/ml incubated for 24 hrs serial dilution method; type: functional, organism-based

Row | Structure (SMILES) | MIC [1] | MIC [2] | Ratio [3] | Ratio [4] | Ratio [5] | MIC [6] | MIC [7] | MIC [8] | Ratio [9] | Ratio [10] | MIC [11] | Ratio [12] | Activity [20] | Activity [21] | Activity [22] | Activity [23] | Activity [24] | Activity [25] | Activity [26] | Activity [27] | also measured
1 | Cc1nn(-c2ccccc2)c(Oc2ccc(Br)cc2)c1/C=C1\SC(=S)N([C@@H](Cc2c[nH]c3ccccc23)C(=O)O)C1=O | 1 µg/mL (≈ 1.52 µM) | > 64 µg/mL | 4 | 4 | 64 | 1 µg/mL (≈ 1.52 µM) | > 64 µg/mL | > 64 µg/mL | 4 | 64 | 2 µg/mL (≈ 3.03 µM) | 64 | – | – | – | – | – | – | – | – | Ratio [13]: 4; MIC [14]: 1 µg/mL (≈ 1.52 µM); Ratio [15]: 64; MIC [16]: 1 µg/mL (≈ 1.52 µM)
2 | Cc1nn(-c2ccccc2)c(Oc2ccc(Cl)cc2Cl)c1/C=C1\SC(=S)N([C@@H](Cc2ccccc2)C(=O)O)C1=O | 1 µg/mL (≈ 1.64 µM) | > 64 µg/mL | 8 | 8 | 32 | 2 µg/mL (≈ 3.28 µM) | > 64 µg/mL | > 64 µg/mL | 8 | 32 | 2 µg/mL (≈ 3.28 µM) | 32 | – | – | – | – | – | – | – | – | Activity [17]: Non-toxic; Activity [18]: Non-toxic; Ratio [13]: 8; MIC [14]: 1 µg/mL (≈ 1.64 µM); IC50 at 48 h [19]: 3.54 µg/mL (≈ 5.8 µM); Ratio [15]: 32; MIC [16]: 2 µg/mL (≈ 3.28 µM)
3 | Cc1nn(-c2ccccc2)c(Oc2ccc(Cl)cc2Cl)c1C=O | – | – | – | – | – | – | – | – | – | – | – | – | inactive | inactive | inactive | inactive | inactive | inactive | inactive | inactive | –
4 | Cc1nn(-c2ccccc2)c(Oc2ccccc2)c1C=O | – | – | – | – | – | – | – | – | – | – | – | – | inactive | inactive | inactive | inactive | inactive | inactive | inactive | inactive | –
5 | Cc1ccccc1Oc1c(C=O)c(C)nn1-c1ccccc1 | – | – | – | – | – | – | – | – | – | – | – | – | inactive | inactive | inactive | inactive | inactive | inactive | inactive | inactive | –
6 | Cc1nn(-c2ccccc2)c(Oc2cccc(Cl)c2)c1C=O | – | – | – | – | – | – | – | – | – | – | – | – | inactive | inactive | inactive | inactive | inactive | inactive | inactive | inactive | –
7 | Cc1nn(-c2ccccc2)c(Oc2ccccc2Cl)c1C=O | – | – | – | – | – | – | – | – | – | – | – | – | inactive | inactive | inactive | inactive | inactive | inactive | inactive | inactive | –
8 | Cc1ccc(Oc2c(/C=C3\SC(=S)N([C@@H](Cc4c[nH]c5ccccc45)C(=O)O)C3=O)c(C)nn2-c2ccccc2)c(C)c1 | 1 µg/mL (≈ 1.64 µM) | > 64 µg/mL | 4 | 4 | 64 | 1 µg/mL (≈ 1.64 µM) | > 64 µg/mL | > 64 µg/mL | 4 | 64 | 2 µg/mL (≈ 3.29 µM) | 64 | – | – | – | – | – | – | – | – | Ratio [13]: 4; MIC [14]: 1 µg/mL (≈ 1.64 µM); Ratio [15]: 64; MIC [16]: 1 µg/mL (≈ 1.64 µM)
9 | COc1ccccc1Oc1c(C=O)c(C)nn1-c1ccccc1 | – | – | – | – | – | – | – | – | – | – | – | – | inactive | inactive | inactive | inactive | inactive | inactive | inactive | inactive | –
10 | Cc1nn(-c2ccccc2)c(Oc2cccc(C(F)(F)F)c2)c1C=O | – | – | – | – | – | – | – | – | – | – | – | – | inactive | inactive | inactive | inactive | inactive | inactive | inactive | inactive | –
11 | Cc1nn(-c2ccccc2)c(Oc2c(Cl)cccc2Cl)c1C=O | – | – | – | – | – | – | – | – | – | – | – | – | inactive | inactive | inactive | inactive | inactive | inactive | inactive | inactive | –
12 | Cc1nn(-c2ccccc2)c(Oc2ccc(Cl)cc2Cl)c1/C=C1\SC(=S)N([C@@H](Cc2c[nH]c3ccccc23)C(=O)O)C1=O | 1 µg/mL (≈ 1.54 µM) | > 64 µg/mL | 4 | 4 | 64 | 1 µg/mL (≈ 1.54 µM) | > 64 µg/mL | > 64 µg/mL | 4 | 64 | 2 µg/mL (≈ 3.08 µM) | 64 | – | – | – | – | – | – | – | – | Activity [17]: Non-toxic; Activity [18]: Non-toxic; Ratio [13]: 4; MIC [14]: 1 µg/mL (≈ 1.54 µM); IC50 at 48 h ([19]; read-out: IC50): 5.76 µg/mL (≈ 8.87 µM); Ratio [15]: 64; MIC [16]: 1 µg/mL (≈ 1.54 µM)
13 | COc1ccc(Oc2c(C=O)c(C)nn2-c2ccccc2)cc1 | – | – | – | – | – | – | – | – | – | – | – | – | inactive | inactive | inactive | inactive | inactive | inactive | inactive | inactive | –
